Bioassay records (PubChem)
ALR H2O2 inh – inhibitors of human ALR sulfhydryl oxidase, primary screen, biochemical, H2O2 detection, HRP-luminol luminescence, single point | FAD-linked sulfhydryl oxidase ALR (Homo sapiens), P55789 | purified ALR, DTT oxidation | inhibition, % (concentration not given with the values) | 290,000 compounds, 3.8% hits | AID 485317, 2010;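 active means mean replicate inhibition above about 79%, with every replicate also reaching it, limit read from the data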
Target sequence (P55789 whole entry, looked up): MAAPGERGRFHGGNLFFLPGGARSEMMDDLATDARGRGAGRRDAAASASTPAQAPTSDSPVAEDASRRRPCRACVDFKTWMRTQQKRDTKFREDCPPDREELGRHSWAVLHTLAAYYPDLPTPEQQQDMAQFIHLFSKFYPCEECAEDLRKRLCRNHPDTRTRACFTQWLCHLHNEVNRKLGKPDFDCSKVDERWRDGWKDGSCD
EBNA-1 inhibitor – EBNA-1 DNA-binding inhibitors, primary screen, biochemical, fluorescence polarization; inhibition, % at 14.8 µM; 300,000 compounds, 0.34% hits; in the data active means inhibition above about 28%
M18AAP inhibitor – PfM18AAP inhibitors, malaria aminopeptidase, primary screen, biochemical, QFRET, recombinant enzyme | M18 aspartyl aminopeptidase (Plasmodium falciparum 3D7) | H-Glu-NHMec fluorogenic cleavage | inhibition, % at 7.35 µM | 290,000 compounds, 1.2% hits;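 active means inhibition above the campaign mean inhibition over all tested compounds plus 3 SD, cut at about 28% in these data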
ZTA DNA inh – ZTA (EBV) inhibition in EBNA-1 counter-screen | ZTA-DNA binding, fluorescence polarization | inhibition, % at 11 µM | AID 2234 | 320,000 compounds, 0.15% hits; in the data active means inhibition above about 33%
Target sequence (P03206 whole entry, looked up): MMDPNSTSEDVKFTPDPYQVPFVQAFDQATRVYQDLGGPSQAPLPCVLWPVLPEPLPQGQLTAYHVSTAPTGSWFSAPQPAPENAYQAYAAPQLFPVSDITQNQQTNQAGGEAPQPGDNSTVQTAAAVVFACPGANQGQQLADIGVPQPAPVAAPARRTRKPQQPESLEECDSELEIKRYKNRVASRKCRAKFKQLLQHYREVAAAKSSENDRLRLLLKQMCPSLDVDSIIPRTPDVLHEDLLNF
NS3 helicase inh – inhibitors of HCV NS3 helicase, primary screen, biochemical, Cy5 molecular beacon fluorescence | Hepatitis C virus NS3 helicase | NS3 helicase DNA unwinding | inhibition, % at 10.9 µM | 290,000 compounds, 0.56% hits | AID 1800, 2009;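 active means inhibition above the mean of all tested compounds plus 3 SD, set per campaign, cut at about 35% in these data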
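Material: hepatitis C virus NS3 helicase domain fragment enzyme; measured by: Cy5 fluorescence, 0 and 60 min reads; control set: DMSO and thioflavine S; incubation: 60 min unwinding reaction at 25 °C after ATP addition; read-out basis: % inhibition from 60/0 min fluorescence ratio, DMSO 0%, thioflavine S 100%; repeats: singlicate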
HCV core dimer – inhibitors of HCV core protein dimerization, primary screen, biochemical, TR-FRET, high-throughput; inhibition, % at 5 µM; 300,000 compounds, 0.33% hits; AID 1899, 2009; TR-FRET GST/Flag-core106 dimerization, 1536-well;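 active means inhibition above the mean of all tested compounds plus 3 SD, set per screening campaign, cut at about 45% in these data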
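assay system = GST-tagged and Flag-tagged HCV core protein residues 1-106 | controls = unlabelled core106 and no-GST-core106 wells | incubation = compound-protein-antibody incubation 4 h at 22.5 °C | probe or stimulus = Eu donor and XL665 acceptor anti-tag antibodies | read-out = % inhibition based on acceptor/donor emission ratio | signal = TR-FRET 671 and 617 nm emission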
Each line names hits and unclear results; the compound was inactive in the other large screens. A selection: hits, their analogues and other compounds. The true share with any hit is near 5.2%.

O=C(O)CCC(=O)N1N=C(c2ccccc2)CC1c1cccs1 (stereo not given)	none
O=C(Nc1ccccc1)Nc1cc(Cl)cc(Cl)c1	none
COc1cccc(OCCn2cc(C(C)=O)c3ccccc32)c1	none
Cc1ccccc1Nc1nnc(SCC(=O)NC(=O)Nc2ccc3c(c2)OCCO3)s1	none
O=C(OC1CCCCC1=O)c1cc(Cl)ccc1[N+](=O)[O-] (stereo not given)	ALR H2O2 inh 90.7
Cn1cc(Cl)c(-c2n[nH]c(=S)n2-c2ccc(F)cc2)n1	ALR H2O2 inh 87.5
CN(C)c1ccc(NC(=O)CN2CCN(S(=O)(=O)c3cc(Cl)ccc3Cl)CC2)cc1	ALR H2O2 inh 99
O=C(O)COc1ccccc1/C=N/n1c(C2CCCCC2)n[nH]c1=S	ALR H2O2 inh 97 (no result: EBNA-1 inhibitor, ZTA DNA inh, HCV core dimer)
O=C(/C=C/c1ccco1)Nc1ccc(-c2nc3ccccc3[nH]2)cc1	none
O=C(COC(=O)c1cc(S(=O)(=O)N2CCCCC2)ccc1N1CCOCC1)c1ccc(F)cc1	none (no result: M18AAP inhibitor, NS3 helicase inh)
O=C1Nc2ccccc2N(O)N1c1cc(-c2cccc(Cl)c2)no1	ALR H2O2 inh 79
COc1ccc(OC)c(-n2c(-c3cc(-c4ccc(F)cc4)n[nH]3)n[nH]c2=S)c1	none
CN(CC(=O)Nc1ccccc1Cl)C(=O)Cn1cc(C(F)(F)F)cc(Cl)c1=O	none (no result: M18AAP inhibitor, NS3 helicase inh)
Cc1ccc2c(c1)[C@H]1OCC[C@H]1[C@@H](c1ccncc1)N2	none (no result: ALR H2O2 inh)
COc1ccc(C(=O)Nc2cccc(/C=C(\CCC(=O)O)c3nc4ccccc4s3)c2)cc1	HCV core dimer 64
COc1ccc2nc(N=Nc3ccc(N(C)C)cc3)sc2c1	none (no result: ALR H2O2 inh, EBNA-1 inhibitor, ZTA DNA inh, HCV core dimer)
CN(/N=C/c1ccc2c(c1)OCO2)c1ccccc1	ALR H2O2 inh 85
CCc1ccc(-c2cc(C)no2)cc1S(=O)(=O)NCCc1ccc(OC)c(OC)c1	none
COc1ccc(-c2nc(CS(=O)(=O)CC(=O)NCc3ccccc3OC)c(C)o2)cc1	ALR H2O2 inh 99
CCOC(=O)c1ccc(N2C(=O)CC(Nc3ccc(O)cc3)C2=O)cc1 (stereo not given)	ALR H2O2 inh 97
OCc1ccccc1CNCc1ccccc1	none
COCCN(Cc1ccccc1)C(=O)c1cccc(S(=O)(=O)N(C)c2c(C)n(C)n(-c3ccccc3)c2=O)c1	none (no result: M18AAP inhibitor, NS3 helicase inh)
CCOC(=O)c1sc(NC(=O)CCN2CCC(C)CC2)c(C(=O)OCC)c1C	none
CCc1noc(C)c1C(=O)Nc1ccc(C(F)(F)F)cc1	none
COc1ccc(NC(=S)NNC(=O)Cn2nc([N+](=O)[O-])cc2C)cc1	ALR H2O2 inh 81.2
c1cncc(CNc2ccc3c(c2)OCO3)c1	ALR H2O2 inh 80
Cc1ccccc1C1c2[nH]c3ccccc3c2CCN1Cc1cccn1-c1ncccn1 (stereo not given)	none
COc1ccc(N2C(=O)CC(Nc3ccc(N4CCOCC4)cc3)C2=O)c(OC)c1 (stereo not given)	ALR H2O2 inh 98.4, M18AAP inhibitor 28.3
Cc1ccc(S(=O)(=O)NCc2n[nH]c(=S)n2C)cc1	none
O=C(Nc1ccccc1NC(=O)c1csnn1)c1csnn1	M18AAP inhibitor 73
Cc1ccccc1C(=O)Nc1ccc(N2CCCC2)cc1	ALR H2O2 inh 92
CC(=O)Nc1ccc(S(=O)(=O)N2CCN(C(=O)c3ncoc3-c3ccc(F)cc3)CC2)cc1	none
Cc1ccccc1OCC(=O)NCCc1nc2ccccc2[nH]1	ALR H2O2 inh 99
COc1ccc(NC(=O)C2CCN(S(=O)(=O)c3cccc4nonc34)CC2)cc1	none
Cc1ccc2oc(-c3cc(NC(=O)c4ncn[nH]4)ccc3O)nc2c1	none
O=c1[nH][nH]c(=S)n1C1CCCCC1	M18AAP inhibitor 58
CCOc1ccc(S(=O)(=O)Nc2cc(Sc3ncn[nH]3)c3oc(=O)sc3c2)cc1	M18AAP inhibitor 29 (no result: ALR H2O2 inh)
O=c1cnnc(N/N=C/c2cccs2)[nH]1	M18AAP inhibitor 30
COCCNC(=O)COC(=O)/C=C/c1cnc2ccccc2n1	none
CCOC(=O)COc1cc2c(C(=O)OCC)c(C)oc2cc1Br	ALR H2O2 inh 97.3
Brc1ccc2nc(-c3ccncc3)c(NC3CCCC3)n2c1	none (no result: ALR H2O2 inh)
Cc1cc2oc(C(=O)Nc3ccc(S(=O)(=O)Nc4nccs4)cc3)cc(=O)c2cc1Cl	HCV core dimer 58.1 (no result: ALR H2O2 inh)
O=C(O)c1ccccc1C(=O)Nc1ccc(Oc2ccccc2)cc1	ALR H2O2 inh 93.6
COc1cc(/C=C2\SC(=S)N(NC(=O)c3ccccc3OC)C2=O)ccc1O	none (no result: EBNA-1 inhibitor, ZTA DNA inh, HCV core dimer)
COc1cc(CNc2ccc3[nH]c(=O)[nH]c3c2)cc(Cl)c1OCC(=O)NC(C)(C)C	ALR H2O2 inh 97.6
Cc1ccc(C(=O)N2CCN(C(=O)C3CCCO3)CC2)cc1 (stereo not given)	none (no result: EBNA-1 inhibitor, M18AAP inhibitor, NS3 helicase inh, HCV core dimer)
N/C(=N\OC(=O)c1ccco1)c1ccc(Cl)cc1	ALR H2O2 inh 99
COc1ccc(C)cc1NC(=O)/C=C/c1ccc(OC)c(S(=O)(=O)N2CCOCC2)c1	none (no result: EBNA-1 inhibitor, M18AAP inhibitor, NS3 helicase inh, HCV core dimer)
CC(C)Oc1cccc(C(=O)C2CCCN(Cc3cnc(N4CCOCC4)s3)C2)c1 (stereo not given)	none
Cc1ccccc1OCC(=O)Nc1ccncc1	ALR H2O2 inh 99
O=C(CCN1CCc2ccccc2C(c2ccccc2)C1)c1ccc2c(c1)OCCO2 (stereo not given)	ALR H2O2 inh 97
CC1CCCN(C(=O)COc2ccc(Nc3ccccc3)cc2)C1 (stereo not given)	ALR H2O2 inh 99
CCOC(=O)c1ccc(CNC(=O)CSc2nnc(-c3ccncc3)o2)cc1	none
Cc1noc2ncnc(Sc3ccc(Br)cc3)c12	ALR H2O2 inh 99
COc1cc(/C=C2\C(=N)N3N=CSC3=NC2=O)ccc1OS(=O)(=O)c1ccccc1[N+](=O)[O-]	M18AAP inhibitor 29
O=C(NC1CCCC1)C1CCCN1S(=O)(=O)c1cccc2cccnc12 (stereo not given)	ALR H2O2 inh 89
CCOc1cc(C(C(=O)NCC2CCCO2)N(C(=O)Cn2nnc3ccccc32)c2ccccc2OC)ccc1O (stereo not given)	none (no result: ALR H2O2 inh)
COc1ccc(-c2nc(CSCC(=O)NCCCN3CCCC3=O)c(C)o2)cc1	ALR H2O2 inh 96.5
Cc1ccc(Cl)cc1NC(=O)CSc1sc2c(O)cc(=O)[nH]c2c1C#N	ALR H2O2 inh 92.5
COc1ccc(COC(=O)c2cccc(S(=O)(=O)N3CCN(C(C)=O)CC3)c2)cc1	none (no result: M18AAP inhibitor, NS3 helicase inh)
CCCCn1c(N)c(N(CC)C(=O)C(c2ccccc2)c2ccccc2)c(=O)[nH]c1=O	none
CCOC(=O)c1sc(N)c(C#N)c1CSc1nc2ccc(OCC)cc2[nH]1	none
CCN(CC)C1CCN(C(=O)c2ccc(OC3CCN(Cc4ccccn4)CC3)cc2)C1 (stereo not given)	none
Cc1cc(N2CCOCC2)ccc1/C=C1\NC(=O)N(CC(=O)Nc2ccc(F)cc2)C1=O	none
CC(=O)N(c1ccc2oc(=O)sc2c1)S(=O)(=O)c1ccccc1	M18AAP inhibitor 29
CN1/C(=C\C=C2/SC(=S)N(CC(=O)O)C2=O)C(C)(C)c2ccccc21	ALR H2O2 inh 98.5
